HTRA1 inhibitor = HTRA1 (human) protease inhibition; Q92743; recombinant HTRA1, FP-rhodamine activity-based probe, fluorescence polarization; inhibition, % at 5.96 µM; 0.5% of 340,000 active; AID 504803; in the data active = inhibition above about 36%;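 note: 0% = enzyme with DMSO and 100% = wells lacking enzyme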
PRMT1 inh = PRMT1 (human) inhibition, primary screen; Q99873; recombinant PRMT1, activity-based probe fluorescence polarization; inhibition, % at 2.79 µM; 1.3% of 370,000 active;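 active = inhibition above about 21% made by adding two undisclosed values, limit read from the data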
Target sequence (Q99873 whole entry, looked up): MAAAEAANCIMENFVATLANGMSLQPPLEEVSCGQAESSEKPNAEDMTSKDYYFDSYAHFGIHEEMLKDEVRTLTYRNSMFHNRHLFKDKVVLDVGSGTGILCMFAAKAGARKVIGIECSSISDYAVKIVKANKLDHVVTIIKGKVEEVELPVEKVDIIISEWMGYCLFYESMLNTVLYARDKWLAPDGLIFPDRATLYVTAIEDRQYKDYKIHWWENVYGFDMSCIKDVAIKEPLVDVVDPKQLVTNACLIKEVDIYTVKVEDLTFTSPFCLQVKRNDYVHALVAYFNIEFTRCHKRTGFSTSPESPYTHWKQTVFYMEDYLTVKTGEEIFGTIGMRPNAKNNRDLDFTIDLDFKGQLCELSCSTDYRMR
SIAE inh = blocks human sialic acid acetylesterase; Q9HAT2; SIAE FP-Rh probe binding, fluorescence polarization; 0.69% of 370,000 active; inhibition, % at 9.66 µM;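 active = inhibition above a cutoff: mean of compounds within the control limits plus 3 SD of those, cut at about 17% in these data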;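 note: 0% = plate median of compound wells and 100% = probe without SIAE protein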
mABHD4 FP = ABHD4 (mouse) inhibition, primary FP screen. Q8VD66. purified mABHD4, FP-Rh probe fluorescence polarization. inhibition, % at 8.92 µM. 0.54% of 370,000 active;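 active = inhibition exceeding the mean over every tested compound plus 3 SD, cut at about 30% in these data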;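 note: 0% = plate median of compound wells and 100% = S159A mutant with DMSO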
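Assay system: mABHD4 protein; medium: HEPES pH 7.0, NaCl, Pluronic buffer; dosing: 8.92 µM, single dose; schedule: 45 min + 60 min at 25 °C; signal: FP readout, ex 525 nm / em 598 nm; read-out: normalized percent inhibition of probe labeling; repeats: single replicate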
TCR CD3 inh = inhibitors of human TCR-CD3 interaction; TAMRA-labeled TCR probe fluorescence, biochemical; inhibition, % at 9.4 µM; 0.37% of 360,000 active; in the data active = inhibition above about 19%;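 note: recombinant mutant TCR 2C K166C tagged with TAMRA read by polarization; 0% = receptor in buffer alone and 100% = receptor with positive control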
SIAE inh conf = confirmation of human SIAE inhibitors. shares compounds with SIAE inh. SIAE FP-Rh activity-based probe, fluorescence polarization. inhibition, % at 9.66 µM. 13% of 2,300 active. AID 1117263;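 active = mean inhibition of the replicates above the hit cutoff set in the primary screen, cut at about 17% in these data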;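 note: 0% = SIAE with DMSO and probe and 100% = probe without SIAE; inhibitors lower polarization as more probe stays unbound to SIAE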
Active calls of the source: *. The list is not random: actives were taken first. Their share in the collection is about 2.6%.

Screening Nc1nc2c(ncn2[C@@H]2O[C@H](C(=O)NC3CCCCC3)[C@@H](O)[C@H]2O)c(=O)[nH]1 returned PRMT1 inh 0, SIAE inh 49*, mABHD4 FP -2, TCR CD3 inh -3 and SIAE inh conf 43*.
For CCOC(=O)c1c(C)[nH]c(O)c1C=Nc1ccccc1 the results were HTRA1 inhibitor 16, PRMT1 inh 10, SIAE inh 22*, mABHD4 FP 4, TCR CD3 inh 6 and SIAE inh conf 3.
For COc1ccc(Cl)cc1NC(=S)N1CCN(C(=O)c2ccco2)CC1 the results were HTRA1 inhibitor 7, PRMT1 inh -2, SIAE inh 39*, mABHD4 FP 3, TCR CD3 inh 2 and SIAE inh conf -5.
For CN(C)C(=S)N=Nc1[nH]c2ccccc2c1O the results were PRMT1 inh 1, SIAE inh 21*, mABHD4 FP 3, TCR CD3 inh -3 and SIAE inh conf -9.
For CCOc1ccc(NC(=O)CCC(=O)Nc2cc(OC)c(NC(=O)c3ccco3)cc2OC)cc1 the results were HTRA1 inhibitor 4, PRMT1 inh 3, SIAE inh 19*, mABHD4 FP 3, TCR CD3 inh 4 and SIAE inh conf 7.
`COc1ccc(-c2csc3ncnc(N4CCN(S(=O)(=O)c5ccc(C)c(C)c5)CC4)c23)cc1` gave HTRA1 inhibitor -7, PRMT1 inh -2, SIAE inh 18*, mABHD4 FP 0, TCR CD3 inh -5 and SIAE inh conf -2.
CC(C)C[C@H](NC(=O)c1nc[nH]c1C(=O)N[C@@H](CCCCNC(=O)OC(C)(C)C)C(=O)OC(C)(C)C)C(=O)OCc1ccccc1 was read as HTRA1 inhibitor -13, PRMT1 inh 0, SIAE inh -26, mABHD4 FP -15 and TCR CD3 inh -2.
For C=C1CC2(CC(c3ccccc3)OC(c3ccccc3)C2)OC1=O (stereo unspecified) the results were HTRA1 inhibitor -32, PRMT1 inh 0, SIAE inh 0, mABHD4 FP -16 and TCR CD3 inh -14.
O=C(CSCC(=O)Nc1ccccc1)N/N=C/c1c(O)ccc2ccccc12 was read as HTRA1 inhibitor 34, PRMT1 inh 0, SIAE inh 9, mABHD4 FP 8 and TCR CD3 inh 7.
Screening O=C(Nc1ccc2[nH]c(=S)sc2c1)Nc1ccccc1F returned HTRA1 inhibitor -19, PRMT1 inh 16, SIAE inh 26*, mABHD4 FP -12, TCR CD3 inh 1 and SIAE inh conf -6.
For OCC1(CCc2ccccc2)CCCN(C/C=C/c2ccccc2)C1 (stereo unspecified) the results were HTRA1 inhibitor -10, PRMT1 inh -1, SIAE inh 18*, mABHD4 FP -1, TCR CD3 inh 5 and SIAE inh conf -2.
`CCn1c2ccccc2c2cc(NC(=O)CSc3nnc(C4CC4)n3Cc3ccco3)ccc21` gave HTRA1 inhibitor 0, PRMT1 inh 6, SIAE inh 3, mABHD4 FP 13 and TCR CD3 inh 3.
CC1(CCc2ccccc2)NC(=O)N(CC(=O)Nc2c(F)cccc2F)C1=O (stereo unspecified) was read as HTRA1 inhibitor 3, PRMT1 inh -2, SIAE inh 5, mABHD4 FP 6 and TCR CD3 inh -3.
Screening CCNC(=S)N1CCc2cc(OC)c(OC)cc2C1COc1ccccc1OC (stereo unspecified) returned HTRA1 inhibitor -8, PRMT1 inh 1, SIAE inh 18*, mABHD4 FP 2, TCR CD3 inh -11 and SIAE inh conf 2.
For O=C(NCC1CCCCC1)c1cc(S(=O)(=O)N2CCOCC2)ccc1F the results were HTRA1 inhibitor 6, PRMT1 inh 2, SIAE inh 79*, mABHD4 FP 2, TCR CD3 inh -3 and SIAE inh conf -2.
Screening O=C(N[C@H](C(=O)N1CCC[C@H]1C(=O)NC1CCCC1)C1CCCCC1)c1nccs1 returned PRMT1 inh 3, SIAE inh 3, mABHD4 FP -1 and TCR CD3 inh -2.
For COc1cccc(CN(C)C(=O)CC[C@H]2O[C@@H](n3ccc(=O)[nH]c3=O)[C@H](O)[C@@H]2O)c1 the results were PRMT1 inh -3, SIAE inh -5, mABHD4 FP 3 and TCR CD3 inh -4.
Screening COc1ccc(C(=O)NNS(=O)(=O)c2ccc(OC)cc2)cc1 returned HTRA1 inhibitor 7, PRMT1 inh -2, SIAE inh 2, mABHD4 FP 0 and TCR CD3 inh -11.
`CC(C)NC(=S)Nc1ccc2cn[nH]c2c1` gave HTRA1 inhibitor 9, PRMT1 inh -1, SIAE inh 19*, mABHD4 FP 0, TCR CD3 inh 11 and SIAE inh conf -6.
Cc1ccc(S(=O)(=O)N2CCC(C(=O)OC(C)C(=O)NC3CCCCC3C)CC2)cc1 (stereo unspecified) was read as HTRA1 inhibitor 8, PRMT1 inh -1, SIAE inh 10, mABHD4 FP -6 and TCR CD3 inh 4.
Screening O=C(N/N=C/c1ccc(N2CCOCC2)s1)c1ccc(O)cc1 returned HTRA1 inhibitor 9, PRMT1 inh 0, SIAE inh -1, mABHD4 FP 5 and TCR CD3 inh -2.
`CCOC(=O)N1CCN(C(=O)CSc2ncccn2)CC1` gave HTRA1 inhibitor 5, PRMT1 inh -1, SIAE inh 19*, mABHD4 FP 3, TCR CD3 inh 3 and SIAE inh conf 0.
Screening CC(=O)Oc1cccc(C2C3=C(CC(C)(C)CC3=O)Nc3ccccc3N2C(C)=O)c1 (stereo unspecified) returned HTRA1 inhibitor 2, PRMT1 inh -5, SIAE inh 1, mABHD4 FP 5 and TCR CD3 inh 1.
Screening COc1ccc(/C=N/NC(=O)c2ccc(O)cc2)cc1CN1CCCc2ccccc21 returned HTRA1 inhibitor -25, PRMT1 inh 0, SIAE inh 26*, mABHD4 FP -1, TCR CD3 inh -5 and SIAE inh conf -4.
CC(=O)c1c(C)[nH]c(C(=O)NCc2ccccc2)c1C was read as HTRA1 inhibitor -1, PRMT1 inh -2, SIAE inh 26*, mABHD4 FP 0, TCR CD3 inh 3 and SIAE inh conf -1.
For CCCCCCSc1cccc(-c2nc3ccc(C)cn3c2NC2CCCCC2)c1 the results were HTRA1 inhibitor -17, PRMT1 inh 2, SIAE inh 4, mABHD4 FP 5 and TCR CD3 inh 4.
`Cc1ccc(C(=O)NCC(c2ccco2)N2CCc3ccccc32)cc1` (stereo unspecified) gave HTRA1 inhibitor 1, PRMT1 inh -5, SIAE inh 21*, mABHD4 FP 1, TCR CD3 inh 0 and SIAE inh conf 3.
COc1ccc(S(=O)(=O)n2nc(OC(=O)C3CCCCC3)cc2N)cc1 was read as HTRA1 inhibitor -8, PRMT1 inh 0, SIAE inh 43*, mABHD4 FP -3, TCR CD3 inh -2 and SIAE inh conf 50*.

Assay outcomes: PubChem, The Scripps Research Institute Molecular Screening Center
